Assay outcomes: PubChem BioAssay, Broad Institute
Most compounds without a hit are left out; they make up all but 3% or so of the library.
C2C12 statin: suppression of simvastatin myotoxicity | C2C12 myotubes + simvastatin, ATP luminescence, 48 h; scaled: DMSO 0, geranylgeraniol control 100 | rescue of ATP level, % at 7.49 µM | 330,000 tested, 0.78% active;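 active means mean ATP rescue above about 67%, or every replicate alone reaching that limit, limit read from the data, passing the limit was not always enough; inconclusive means no clear call, values can overlap the other calls; inactive means mean under the limit and some replicate under it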;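 further: myotubes were challenged with 10 µM simvastatin during compound exposure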
S100A4 inh HTS: blocks human S100A4 binding to myosin IIA peptide | inhibition, % at 10.7 µM | P26447 | AID 652163 | S100A4/TAMRA-MyoIIA peptide fluorescence polarization | 360,000 tested, 0.14% active;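 active means mean inhibition of at least 70% across replicates, with every replicate also reaching that level; inconclusive means mean inhibition reaches 70% but some replicates fall short; inactive means mean inhibition below 70%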
Target sequence (P26447 whole entry, looked up): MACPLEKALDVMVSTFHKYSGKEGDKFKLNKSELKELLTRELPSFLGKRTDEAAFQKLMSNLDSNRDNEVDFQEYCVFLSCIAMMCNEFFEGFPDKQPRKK
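System – human S100A4 monomer protein, biochemical binding assay · Buffer or medium – Calcium-containing HEPES buffer, pH 7.2 · Timing – 5 min between mix addition and reading · Also added – TAMRA-labelled myosin IIA heavy-chain peptide probe, 5 nM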
SIRT5 block: sirtuin-5 (human) deacylase inhibition. Purified SirT5, succinyl-peptide AMC, trypsin-coupled fluorescence. Q9NXA8. 330,000 tested, 1.1% active. inhibition, % at 15 µM; in the data active means inhibition above about 15%; inconclusive means no clear call, values can overlap the other calls
Target sequence (Q9NXA8 whole entry, looked up): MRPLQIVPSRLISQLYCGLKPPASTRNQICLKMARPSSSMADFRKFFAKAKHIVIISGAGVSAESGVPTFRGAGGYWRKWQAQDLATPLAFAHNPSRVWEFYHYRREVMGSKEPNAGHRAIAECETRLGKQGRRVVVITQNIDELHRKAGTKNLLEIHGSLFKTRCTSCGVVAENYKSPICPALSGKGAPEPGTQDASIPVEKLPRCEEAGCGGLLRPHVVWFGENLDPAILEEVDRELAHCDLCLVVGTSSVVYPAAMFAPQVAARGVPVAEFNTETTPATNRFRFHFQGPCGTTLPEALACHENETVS
PGC1a acetyl inh: PGC1a acetylation modulation, inhibitor mode. U2OS PGC1a acetylation, AlphaScreen anti-acetyl-lysine; with virally co-expressed GCN5 acetyltransferase. 350,000 tested, 0.17% active. AID 651687. inhibition, % at 15.6 µM;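 active means every replicate shows inhibition of at least 40%; inconclusive means mean inhibition at least 40% but some replicate below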;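 further: 0% = neutral control wells and 100% = positive control wells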
Ecoli rRNA inh: inhibits bacterial ribosomal RNA function over humanized ribosomes; E. coli WT GFP vs humanized-ribosome RFP mutants, fluorescence, 24 h; hits give low values; DMSO median 0, no signal -100; GFP signal change (wild-type ribosome), % (test concentration not listed); 350,000 tested, 1.6% active; AID 720706;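 active means significant combined selectivity score with lowered wild-type GFP, culture density cut under 30%, mutant RFP and density less affected; inactive means any of these conditions unmet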
Cneo AK release: Cryptococcus neoformans lysis via adenylate kinase release | C. neoformans lysis, adenylate kinase release luminescence, 4 h; normalised: neutral wells 0, clomiphene wells 100 | lysis activity, % at 15 µM | 360,000 tested, 0.2% active;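 active means mean lysis activity across replicates of at least 80%, whatever share of replicates individually reach that level; inactive means mean lysis activity below 80%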
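Material: C. neoformans cells | Amount: Yeast cell density of 5 × 10^6 cells/mL | Medium: Fresh YPD growth medium | Dosing: Single dose | Times: Static 4 h at 37 °C with compound, 1 h detection | Detection: AK luminescence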
The depositor's hits bear a star; ? = inconclusive; . = no result given.

SMILES | C2C12 statin | S100A4 inh HTS | SIRT5 block | PGC1a acetyl inh | Ecoli rRNA inh | Cneo AK release
c1cncc(-c2nc(NCc3ccco3)c3ccccc3n2)c1 | 94.4* | . | . | -10.7 | . | 6.8
COc1ccc(CN(C)C[C@@H]2OCCCC[C@@H](C)Oc3ccc(NS(=O)(=O)c4c(C)noc4C)cc3C(=O)N([C@H](C)CO)C[C@@H]2C)cc1 | . | . | . | -2.9 | 5.2 | -0.9
Cc1ccc(S(=O)(=O)Nc2ccc3c(c2)C(=O)N([C@@H](C)CO)C[C@@H](C)[C@@H](CN(C)S(=O)(=O)c2cn(C)cn2)OCCCC[C@@H](C)O3)cc1 | . | 133.5* | 5.0 | -16.1 | -3.9 | -2.0
COc1ccc(C(=O)Nc2ccc3c(c2)OC[C@@H](C)N(Cc2cocn2)C[C@@H](C)[C@@H](OC)CN(C)C3=O)cc1 | 10.7 | 1.7 | -1.6 | 1.1 | 1.6 | 52.5
CN(C)CCCNC(=O)C[C@H]1CC[C@H]2[C@@H](COC[C@H](O)CN2S(=O)(=O)c2ccc(F)cc2)O1 | -2.3 | 9.5 | 21.8* | 0.2 | 6.2 | 0.8
COc1ccc(NC(=O)c2ccc(-c3ccc([N+](=O)[O-])cc3)o2)cc1OC | . | -5.6 | 3.2 | 7.9 | -42.3* | -8.3
Cc1sc2ncnc(NCC(c3ccco3)N(C)C)c2c1C (centres undefined) | 1.9 | . | . | 1.7 | . | -0.8
CCn1c2ccccc2c2cc([N+](=O)[O-])ccc21 | . | 6.4 | -1.9 | -7.0 | 9.8 | .
C[C@@H]1CCCCO[C@H](CN(C)Cc2ccccc2)[C@H](C)CN([C@H](C)CO)C(=O)c2cc(NC(=O)Cc3ccccc3)ccc2O1 | . | 8.2 | 16.1* | -7.3 | 1.1 | -2.8
Cc1ccc(S(=O)(=O)c2c(COC(=O)c3ccccc3Cl)c(-c3ccccc3)nn2C)cc1 | 116.2* | . | . | -32.8 | . | -2.0
COc1ccc(S(=O)(=O)Nc2ccc3c(c2)CC(=O)N([C@H](C)CO)C[C@@H](C)[C@H](CN(C)Cc2ccc(C(F)(F)F)cc2)O3)cc1 | 78.9* | 4.5 | 14.6 | -4.5 | -0.8 | 6.4
COc1ccc(C(=O)NCC(=O)NCC(=O)OCC(=O)c2ccc(C)cc2)cc1 | 1.0 | -2.7 | -2.5 | -4.8 | 11.5 | 0.6
O=C(O)c1cc(/C=C/c2ccc(N3CCOCC3)c([N+](=O)[O-])c2)nc2ccccc12 | . | 3.4 | 11.1 | 8.9 | -1.8 | -4.6
Cc1cnc(C(=O)OCC(=O)NC2CCCCCCC2)cn1 | . | -2.8 | 0.4 | . | 13.1 | .
CO/N=C/C(=N\Nc1ccc(OC)cc1)C(=O)c1ccc(OC)cc1 | 5.8 | . | . | 3.6 | . | 0.2
O=C(C[C@@H]1C=C[C@@H](NC(=O)c2ccc3c(c2)OCO3)[C@H](CO)O1)NCc1ccc(F)cc1 | -0.6 | 0.1 | -0.4 | 1.9 | 2.4 | -1.9
CC(=O)N1[C@@H]2c3ccc(C4=CCCC4)c(=O)n3C[C@H]1[C@H](CO)[C@H]2C(=O)NC1CCCC1 | . | -13.0 | -15.8 | -2.8 | 2.8 | .
Cc1ccc2nc(-c3ccc(NC(=O)COCC(=O)O)cc3)sc2c1 | . | 1.8 | -10.6 | -0.3 | -35.2* | -9.6
CCN1CCN(CC(=O)Nc2nc3ccccc3s2)CC1 | 2.0 | 3.7 | 1.5 | -0.3 | -3.9 | 1.7
CCNC(=O)N(C)C[C@H]1N[C@@](C)(C(=O)OC)[C@H]2C(=O)N(C)C(=O)[C@@H]12 | 9.6 | -1.8 | -6.2 | 7.8 | 5.3 | -1.9
CC(C)NC(=O)Nc1ccc2c(c1)CC(=O)N([C@@H](C)CO)C[C@@H](C)[C@@H](CN(C)C(=O)NC1CCCCC1)O2 | -14.0 | -0.8 | 17.7* | 0.2 | 2.9 | -0.3
CC(C)NC(=O)N(C)C[C@@H]1Oc2c(NC(=O)C3CCOCC3)cccc2C(=O)N([C@H](C)CO)C[C@@H]1C | 12.4 | 11.3 | -1.0 | 5.3 | 1.3 | 56.0
O=C(O)c1cc(/C=C/c2ccc(N3CCOCC3)cc2)nc2ccccc12 | . | -8.9 | 7.3 | . | -25.0* | .
CCCNC(=O)N[C@H]1CC[C@@H](CCn2cc(C3CCCCC3)nn2)O[C@@H]1CO | 0.9 | -27.7 | 1.6 | 2.6 | -0.5 | 1.2
Cc1noc(C)c1C(=O)NC(C)c1ccc(Cl)cc1Cl (centres undefined) | -0.7 | -3.2 | -2.9 | -0.6 | 9.7 | -2.5
